Calls of active or inactive are those of the source. The calls are words filed in the database; no cut-off is given here.
Columns and labels:
[1] = target: T1, Acyl-CoA desaturase 1 (Mus musculus, UniProt P13516); test: Inhibition of SCD1 in ICR mouse liver microsome using [9,10 3H]- stearoyl-Coenzyme A substrate assessed as decreased production of tritiated water after 20 min by scintillation counting analysis
T1 sequence (P13516 whole entry): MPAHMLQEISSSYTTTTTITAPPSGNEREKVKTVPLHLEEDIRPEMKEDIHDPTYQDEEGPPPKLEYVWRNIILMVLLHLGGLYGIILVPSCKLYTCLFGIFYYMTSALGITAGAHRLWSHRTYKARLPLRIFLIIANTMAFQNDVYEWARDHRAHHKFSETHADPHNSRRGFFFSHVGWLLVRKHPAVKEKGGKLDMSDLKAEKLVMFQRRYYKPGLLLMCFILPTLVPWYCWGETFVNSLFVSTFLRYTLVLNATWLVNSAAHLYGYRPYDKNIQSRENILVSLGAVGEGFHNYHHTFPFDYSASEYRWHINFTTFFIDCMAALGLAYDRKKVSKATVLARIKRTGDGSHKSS

[2] = target: T2, Stearoyl-CoA desaturase (Homo sapiens, UniProt O00767); test: Inhibition of SCD1 in human HepG2 cells using [14C]-stearate substrate assessed as decreased production of [14C]-oleic acid after 24 hrs; format: cell-based
T2 sequence (O00767 whole entry): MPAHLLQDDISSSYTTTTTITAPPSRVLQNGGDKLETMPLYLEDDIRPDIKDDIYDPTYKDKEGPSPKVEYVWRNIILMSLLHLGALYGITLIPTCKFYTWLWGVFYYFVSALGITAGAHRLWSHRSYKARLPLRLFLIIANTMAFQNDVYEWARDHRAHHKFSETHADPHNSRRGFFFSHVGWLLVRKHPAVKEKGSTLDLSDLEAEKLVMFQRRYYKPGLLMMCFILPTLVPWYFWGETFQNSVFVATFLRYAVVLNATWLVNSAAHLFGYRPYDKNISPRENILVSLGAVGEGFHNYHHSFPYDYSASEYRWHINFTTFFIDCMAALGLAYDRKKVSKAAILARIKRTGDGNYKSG

[3] = target: Acyl-CoA (8-3)-desaturase (Rattus norvegicus) (UniProt Q920R3); test: Inhibition of delta5 desaturase in Sprague-Dawley rat liver microsome at 10 uM; format: microsomes
[4] = target: Acyl-CoA 6-desaturase (Rattus norvegicus) (UniProt Q9Z122); test: Inhibition of delta6 desaturase in Sprague-Dawley rat liver microsome using cis,cis-9,12-octadecadienoic acid substrate at 10 uM
[5] = Apparent permeability from apical to basolateral side in human Caco2 cells; format: ADME, cell-based; conditions: Caco-2
Outline: (§1)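 Caco-2 monolayers; apparent permeability a-to-b and b-to-a reported in 10⁻⁶ cm/s.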

[6] = Apparent permeability from basolateral to apical side in human Caco2 cells; format: ADME, cell-based; conditions: Caco-2
Outline: as §1

[7] = Metabolic stability in rat liver microsome after 30 mins by LC/MS/MS analysis; format: ADME; conditions: liver microsomes, read-out: Stability
Outline: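 Compound incubated 30 min with rat liver microsomes; percent parent remaining by LC/MS/MS.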

[8] = test system: Rattus norvegicus; test: In vivo inhibition of SCD1 in Lewis rat liver microsome at 15 mg/kg, ip administered qd for 2 days; format: functional; conditions: 48 h, route intraperitoneal
Outline: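 Lewis rats fed high-carbohydrate diet for one week, fasted 4 h, then dosed orally (0.1–1 mg/kg in 0.2% Tween 20/1% CMC; n = 4), killed 4 h later; ip arm 15 mg/kg once daily for two days. Liver microsomes prepared, SCD1 activity measured by tritiated water release from [9,10-3H]stearoyl-CoA. Mean ± SD of at least four rats.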

Acyl-CoA 6-desaturase (Rattus norvegicus), sequence (Q9Z122 whole entry, looked up): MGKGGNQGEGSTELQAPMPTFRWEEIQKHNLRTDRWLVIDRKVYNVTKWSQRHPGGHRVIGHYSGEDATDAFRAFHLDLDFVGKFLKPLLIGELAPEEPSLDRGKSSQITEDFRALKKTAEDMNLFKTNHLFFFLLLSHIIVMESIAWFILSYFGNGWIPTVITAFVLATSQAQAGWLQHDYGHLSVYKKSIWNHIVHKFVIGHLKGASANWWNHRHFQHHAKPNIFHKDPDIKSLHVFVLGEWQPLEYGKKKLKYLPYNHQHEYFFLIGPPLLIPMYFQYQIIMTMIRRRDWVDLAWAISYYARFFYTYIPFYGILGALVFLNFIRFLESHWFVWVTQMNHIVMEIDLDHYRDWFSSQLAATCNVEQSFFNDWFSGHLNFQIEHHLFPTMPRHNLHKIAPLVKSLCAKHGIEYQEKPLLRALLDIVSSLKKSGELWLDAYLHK
Acyl-CoA (8-3)-desaturase (Rattus norvegicus), sequence (Q920R3 whole entry, looked up): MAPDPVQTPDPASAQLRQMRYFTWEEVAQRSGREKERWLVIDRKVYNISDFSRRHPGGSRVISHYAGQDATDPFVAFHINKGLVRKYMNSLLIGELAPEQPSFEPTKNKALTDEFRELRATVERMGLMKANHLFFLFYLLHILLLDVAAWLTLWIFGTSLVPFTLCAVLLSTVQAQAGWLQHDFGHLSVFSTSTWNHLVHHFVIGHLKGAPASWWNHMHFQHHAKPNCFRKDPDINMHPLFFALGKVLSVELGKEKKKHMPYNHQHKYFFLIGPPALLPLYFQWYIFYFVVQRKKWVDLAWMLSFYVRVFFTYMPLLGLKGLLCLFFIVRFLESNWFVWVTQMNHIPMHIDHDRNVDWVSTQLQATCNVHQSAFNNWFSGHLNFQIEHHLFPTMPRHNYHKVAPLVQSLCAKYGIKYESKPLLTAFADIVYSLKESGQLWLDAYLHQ

| SMILES | IC50 [1] | IC50 [2] | inhibition [3] | inhibition [4] | Papp A→B [5] | Papp B→A [6] | remaining at 0.5 h [7] | inhibition in vivo at 15 mg/kg [8] |
| --- | --- | --- | --- | --- | --- | --- | --- | --- |
| O=C(NCCC1CC1)c1ccc(N2CCN(C(=O)c3cnc(Cl)nc3C(F)(F)F)CC2)nn1 | 321 nM | 5870 nM | inactive | inactive |  |  |  |  |
| CC1CCCCC1C(=O)N1CCN(c2ccc(C(=O)NCCC3CC3)nn2)CC1 (configuration not stated) | 680 nM |  |  |  |  |  |  |  |
| CN(C)c1ccccc1C(=O)N1CCN(c2ccc(C(=O)NCCC3CC3)nn2)CC1 | 920 nM |  |  |  |  |  |  |  |
| O=C(NCCC1CC1)c1ccc(N2CCN(C(=O)c3cccc(F)c3C(F)(F)F)CC2)nn1 | 58 nM |  | inactive | inactive | 20 ×10⁻⁶ cm/s | 26 ×10⁻⁶ cm/s | 72% |  |
| O=C(NCCC1CC1)c1ccc(N2CCN(C(=O)c3ccccc3F)CC2)nn1 | > 1000 nM |  |  |  |  |  |  |  |
| O=C(NCCCCC1CC1)c1ccc(N2CCN(C(=O)c3ccccc3C(F)(F)F)CC2)nn1 |  |  | inactive | inactive | 13 ×10⁻⁶ cm/s | 17 ×10⁻⁶ cm/s | 42% |  |
| O=C(NCc1cocn1)c1ccc(N2CCN(C(=O)c3ccccc3C(F)(F)F)CC2)nn1 | 272 nM |  |  |  |  |  |  |  |
| O=C(NCCC1CC1)c1ccc(N2CCN(C(=O)/C=C\C(F)(F)F)CC2)nn1 | > 10000 nM |  |  |  |  |  |  |  |
| O=C(NCCC1CC1)c1ccc(N2CCN(C(=O)c3cc(F)ccc3F)CC2)nn1 | 3110 nM |  |  |  |  |  |  |  |
| O=C(NCCCC1CC1)c1ccc(N2CCN(C(=O)c3ccccc3C(F)(F)F)CC2)nn1 | 34 nM |  | inactive | inactive | 32 ×10⁻⁶ cm/s | 30 ×10⁻⁶ cm/s | 63% | > 60% |
| CC(C)CCNC(=O)c1ccc(N2CCN(C(=O)c3ccccc3C(F)(F)F)CC2)cn1 | 220 nM |  |  |  |  |  |  |  |
| O=C(NCc1ccc(C(F)(F)F)o1)c1ccc(N2CCN(C(=O)c3ccccc3C(F)(F)F)CC2)nn1 | 31 nM |  | inactive | inactive | 18 ×10⁻⁶ cm/s | 18 ×10⁻⁶ cm/s | 78% |  |
| N#Cc1ccccc1C(=O)N1CCN(c2ccc(C(=O)NCCC3CC3)nn2)CC1 | > 1000 nM |  |  |  |  |  |  |  |
| O=C(NCCC1CC1)c1ccc(N2CCN(C(=O)c3ccccc3C(=O)O)CC2)nn1 | > 10000 nM |  |  |  |  |  |  |  |
| O=C(Nc1ccccc1)c1ccc(N2CCN(C(=O)c3ccccc3C(F)(F)F)CC2)nn1 | 83 nM |  | inactive | inactive | 13 ×10⁻⁶ cm/s | 10 ×10⁻⁶ cm/s | 9% |  |
| CCCCCCCNC(=O)c1ccc(N2CCN(C(=O)c3ccccc3C(F)(F)F)CC2)nn1 | 18 nM |  | inactive | inactive |  |  |  |  |
| O=C(NCc1ncco1)c1ccc(N2CCN(C(=O)c3ccccc3C(F)(F)F)CC2)nn1 | 500 nM |  |  |  |  |  |  |  |
| O=C(NCc1ccccc1)c1ccc(N2CCN(C(=O)c3ccccc3C(F)(F)F)CC2)nn1 | 6 nM |  | inactive | inactive | 34 ×10⁻⁶ cm/s | 34 ×10⁻⁶ cm/s | 97% |  |
| CCOCCNC(=O)c1ccc(N2CCN(C(=O)c3ccccc3C(F)(F)F)CC2)nn1 | 1250 nM |  |  |  |  |  |  |  |
| Cc1ccc(C)c(C(=O)N2CCN(c3ccc(C(=O)NCCC4CC4)nn3)CC2)c1 | 942 nM |  |  |  |  |  |  |  |
| Cc1ccc(CNC(=O)c2ccc(N3CCN(C(=O)c4ccccc4C(F)(F)F)CC3)nn2)o1 | 15 nM |  | inactive | inactive | 25 ×10⁻⁶ cm/s | 23 ×10⁻⁶ cm/s | 37% | < 30% |

The next lines start with results.

| IC50 [1] | IC50 [2] | inhibition [3] | inhibition [4] | Papp A→B [5] | Papp B→A [6] | remaining at 0.5 h [7] | SMILES | inhibition in vivo at 15 mg/kg [8] |
| --- | --- | --- | --- | --- | --- | --- | --- | --- |
| 352 nM |  |  |  |  |  |  | O=C(NCc1ccccn1)c1ccc(N2CCN(C(=O)c3ccccc3C(F)(F)F)CC2)nn1 |  |
|  |  | inactive | inactive | 22 ×10⁻⁶ cm/s | 28 ×10⁻⁶ cm/s | 92% | O=C(NC[C@H](O)c1ccccc1)c1ccc(N2CCN(C(=O)c3ccccc3C(F)(F)F)CC2)nn1 |  |
| 10000 nM |  |  |  |  |  |  | CC(C)(O)CCNC(=O)c1ccc(N2CCN(C(=O)c3ccccc3C(F)(F)F)CC2)nn1 |  |
| 21 nM |  | inactive | inactive | 22 ×10⁻⁶ cm/s | 22 ×10⁻⁶ cm/s | 69% | O=C(NCCC1CC1)c1ccc(N2CCN(C(=O)c3ccc(F)cc3C(F)(F)F)CC2)nn1 | > 60% |
| 113 nM | 119 nM | inactive | inactive |  |  |  | CC(C(=O)N1CCN(c2ccc(C(=O)NCCC3CC3)nn2)CC1)(C(F)(F)F)C(F)(F)F |  |
| > 1000 nM |  |  |  |  |  |  | O=C(NCCC1CC1)c1ccc(N2CCN(C(=O)C3CC3C(F)(F)F)CC2)nn1 (configuration not stated) |  |
| > 10000 nM |  |  |  |  |  |  | CC(C)CCNC(=O)c1cnc(N2CCN(C(=O)c3ccccc3C(F)(F)F)CC2)nc1 |  |
| > 1000 nM |  |  |  |  |  |  | O=C(NCc1ccn[nH]1)c1ccc(N2CCN(C(=O)c3ccccc3C(F)(F)F)CC2)nn1 |  |
| 32 nM |  | inactive | inactive | 29 ×10⁻⁶ cm/s | 29 ×10⁻⁶ cm/s | 79% | O=C(NCc1nccs1)c1ccc(N2CCN(C(=O)c3ccccc3C(F)(F)F)CC2)nn1 |  |
| 62 nM | 192 nM | inactive | inactive | 28 ×10⁻⁶ cm/s | 29 ×10⁻⁶ cm/s | 66% | O=C(NCCC1CC1)c1ccc(N2CCN(C(=O)c3cc(F)ccc3Cl)CC2)nn1 |  |
| 5100 nM |  |  |  |  |  |  | COc1ccc(Br)c(C(=O)N2CCN(c3ccc(C(=O)NCCCc4ccccc4)cn3)CC2)c1 |  |
| 69 nM |  | inactive | inactive |  |  |  | O=C(NCCCc1ccccc1)c1ccc(N2CCN(C(=O)c3ccccc3C(F)(F)F)CC2)nn1 |  |
| 710 nM |  |  |  |  |  |  | COc1ccc(F)cc1C(=O)N1CCN(c2ccc(C(=O)NCCC3CC3)nn2)CC1 |  |
| > 10000 nM |  |  |  |  |  |  | CN(C)c1ccc(Cl)c(C(=O)N2CCN(c3ccc(C(=O)NCCC4CC4)nn3)CC2)c1 |  |
| 21 nM |  | inactive | inactive | 20 ×10⁻⁶ cm/s | 18 ×10⁻⁶ cm/s | 14% | CCCCCCNC(=O)c1ccc(N2CCN(C(=O)c3ccccc3C(F)(F)F)CC2)nn1 |  |
|  |  | inactive | inactive | 16 ×10⁻⁶ cm/s | 15 ×10⁻⁶ cm/s | 56% | O=C(NCCc1ccccc1)c1ccc(N2CCN(C(=O)c3ccccc3C(F)(F)F)CC2)nn1 |  |
| 78 nM |  |  |  |  |  |  | CC(C)CCNC(=O)c1ccc(N2CCN(C(=O)c3ccccc3C(F)(F)F)CC2)nc1 |  |
|  |  | inactive | inactive | 23 ×10⁻⁶ cm/s | 29 ×10⁻⁶ cm/s | 82% | O=C(NC[C@@H](O)c1ccccc1)c1ccc(N2CCN(C(=O)c3ccccc3C(F)(F)F)CC2)nn1 | > 60% |
| 25 nM |  | inactive | inactive | 22 ×10⁻⁶ cm/s | 22 ×10⁻⁶ cm/s | 49% | CCCCCNC(=O)c1ccc(N2CCN(C(=O)c3ccccc3C(F)(F)F)CC2)nn1 |  |
| 1400 nM |  |  |  |  |  |  | O=C(Nc1ccccn1)c1ccc(N2CCN(C(=O)c3ccccc3C(F)(F)F)CC2)nn1 |  |
| 34 nM | 101 nM | inactive | inactive |  |  |  | O=C(NCCC1CC1)c1ccc(N2CCN(C(=O)c3cc(Cl)ccc3Cl)CC2)nn1 |  |
| 33 nM |  | inactive | inactive |  |  |  | Cc1cnc(CNC(=O)c2ccc(N3CCN(C(=O)c4ccccc4C(F)(F)F)CC3)nn2)cn1 |  |
| > 10000 nM |  |  |  |  |  |  | CC(C)CCNC(=O)c1cnc(N2CCN(C(=O)c3ccccc3C(F)(F)F)CC2)cn1 |  |
| 150 nM |  | inactive | inactive |  |  |  | CC(CNC(=O)c1ccc(N2CCN(C(=O)c3ccccc3C(F)(F)F)CC2)nn1)c1ccccc1 (configuration not stated) |  |
| 1200 nM |  |  |  |  |  |  | CCCCCCNC(=O)c1ncc(N2CCN(C(=O)c3ccccc3C(F)(F)F)CC2)cn1 |  |
|  | 290 nM | inactive | inactive |  |  |  | O=C(NCCC1CC1)c1ccc(N2CCN(C(=O)c3ccoc3C(F)(F)F)CC2)nn1 |  |
